Assay results reported in ChEMBL document CHEMBL2069181, “In vitro and in vivo trypanosomicidal activity of pyrazole-containing macrocyclic and macrobicyclic polyamines: their action on acute and chronic phases of Chagas disease” (J Med Chem, 2012).
Activity calls are given as the source filed them.

Key:
Trypanosoma cruzi [1] = experiment: Trypanosomicidal activity against Trypanosoma cruzi SN3 epimastigote after 72 hrs by hemocytometric analysis; assay type: functional, organism-based; conditions: SN3, 72 h
Procedure, shortened: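 Exponential-phase SN3 epimastigotes (Grace's medium, 10% FBS, 28 °C) seeded at 5 × 10^4 parasites/well with compounds dissolved in MTL at 1, 10, 25, 50, 100 μM.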

Trypanosoma cruzi [2] = experiment: Trypanosomicidal activity against Trypanosoma cruzi SN3 anexic amastigote after 48 hrs by hemocytometric analysis; assay type: functional, organism-based; conditions: SN3, 48 h
Procedure, shortened: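 Axenic amastigotes obtained from epimastigotes after 3 days in supplemented M199 (10% FCS, pH 5.4, 37 °C).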

Trypanosoma cruzi [3] = experiment: Trypanosomicidal activity against Trypanosoma cruzi SN3 amastigote infected in Vero cells after 72 hrs by Giemsa staining method; assay type: functional, organism-based
Procedure, shortened: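 Vero cells seeded at 1 × 10^4/well on coverslips, grown 2 days, infected with metacyclic forms (10:1) for 24 h, washed, then treated at 1–100 μM for 72 h in RPMI/10% FBS. Amastigote reduction scored on methanol-fixed Giemsa-stained slides; four determinations; IC50.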

Vero = experiment: Cytotoxicity against African green monkey Vero cells assessed as cell viability after 72 hrs by flow cytometric analysis; assay type: cell-based; conditions: Chlorocebus sabaeus
Procedure, shortened: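 Vero cells grown in RPMI with 10% inactivated FBS at 37 °C, 5% CO2, seeded at 1 × 10^5 cells/mL, grown 2 days, then exposed to 1–100 μM compound for 72 h. Viability measured by flow cytometry; IC50 by linear regression.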

[4] = Selectivity index, ratio of IC50 for Vero cells to IC50 for Trypanosoma cruzi epimastigote; assay type: toxicity, cell-based; conditions: monkey, Vero cells versus Trypanosoma cruzi epimastigotes; read-out: Ratio IC50
[5] = Selectivity index, ratio of IC50 for Vero cells to IC50 for Trypanosoma cruzi anexic amastigote; assay type: toxicity, cell-based; conditions: monkey, Vero cells versus Trypanosoma cruzi axenic amastigotes; read-out: Ratio IC50
[6] = Selectivity index, ratio of IC50 for Vero cells to IC50 for Trypanosoma cruzi intracellular amastigote infected in Vero cells; assay type: toxicity, cell-based; conditions: monkey; read-out: Ratio IC50
Trypanosoma cruzi [7] = experiment: Trypanosomicidal activity against Trypanosoma cruzi infected in Vero cells assessed as reduction in rate of infection after 10 days by Giemsa staining method; assay type: functional; set-up: scale not given: the % may be the effect or the level left
Procedure, shortened: (§1)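 Vero cells infected with metacyclic forms (10:1); compounds at IC25 added at infection for 12 h at 37 °C, then washed out and cultures grown 10 days with medium renewed every 48 h. Infected cells and amastigotes per cell counted in >100 host cells on Giemsa-stained slides; trypomastigotes in medium counted; mean of four determinations.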

Trypanosoma cruzi [8] = experiment: Trypanosomicidal activity against Trypanosoma cruzi infected in Vero cells assessed as reduction in amastigotes per infected Vero cells after 6 days by Giemsa staining method; assay type: functional; set-up: scale not given: the % may be the effect or the level left
Trypanosoma cruzi [9] = experiment: Trypanosomicidal activity against Trypanosoma cruzi infected in Vero cells assessed as reduction in trypomastigotes in culture medium after 10 days by Giemsa staining method; assay type: functional; set-up: scale not given: the % may be the effect or the level left; procedure, shortened: as §1
[10] = Inhibition of Trypanosoma cruzi epimastigotes Fe-SOD by NBT reduction assay
Procedure, shortened: (§2)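 Enzyme from epimastigotes grown without FBS (excreted Fe-SOD), sonicated in STE buffer pH 7.8, centrifuged, supernatant protein by Bradford; human erythrocyte CuZn-SOD for comparison. NBT reduction by superoxide (Beyer–Fridovich): methionine, NBT, Triton X-100, riboflavin, homogenate plus compound; A560 read before and after 10 min UV illumination with stirring. Five separate determinations; Newman–Keuls test against control.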

Mus musculus [11] = experiment: Toxicity in BALB/c mouse liver infected with Trypanosoma cruzi assessed as granulomas with limphocitic infiltration at 5 mg/kg, ip after 120 days postinfection by Histopathological analysis; assay type: organism-based; set-up: dose 5 mg/kg, route intraperitoneal; conditions: in vivo, 2880 h
Procedure, shortened: (§3)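 Livers removed at 120 days postinfection, fixed in 10% buffered formalin, paraffin-embedded, 4–5 μm sections stained with H&E and Masson's trichrome. Blinded scoring of at least 30 fields per slide, 0 (none) to 5 (severe).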

Mus musculus [12] = experiment: Toxicity in BALB/c mouse liver infected with Trypanosoma cruzi assessed as delocalized hepatic destruction at 5 mg/kg, ip after 120 days postinfection by Histopathological analysis; assay type: organism-based; set-up: dose 5 mg/kg, route intraperitoneal; conditions: in vivo, 2880 h; procedure, shortened: as §3
Mus musculus [13] = experiment: Toxicity in BALB/c mouse liver infected with Trypanosoma cruzi assessed as blood vessels with thickened walls at 5 mg/kg, ip after 120 days postinfection by Histopathological analysis; assay type: organism-based, Blood vessel; set-up: dose 5 mg/kg, route intraperitoneal; conditions: in vivo, 2880 h; procedure, shortened: as §3
Mus musculus [14] = experiment: Toxicity in BALB/c mouse liver infected with Trypanosoma cruzi assessed as lymphocytic infiltrations in portal tracts at 5 mg/kg, ip after 120 days postinfection Histopathological analysis; assay type: organism-based; set-up: dose 5 mg/kg, route intraperitoneal; conditions: in vivo, 2880 h; procedure, shortened: as §3
Mus musculus [15] = experiment: Toxicity in BALB/c mouse liver infected with Trypanosoma cruzi assessed as intestinal hemorrhage at 5 mg/kg, ip after 120 days postinfection by Histopathological analysis; assay type: organism-based; set-up: dose 5 mg/kg, route intraperitoneal; conditions: in vivo, 2880 h; procedure, shortened: as §3
Mus musculus [16] = experiment: Toxicity in BALB/c mouse liver infected with Trypanosoma cruzi assessed as hepatic destruction in portal tracts at 5 mg/kg, ip after 120 days postinfection by Histopathological analysis; assay type: organism-based; set-up: dose 5 mg/kg, route intraperitoneal; conditions: in vivo, 2880 h; procedure, shortened: as §3
Mus musculus [17] = experiment: Toxicity in BALB/c mouse liver infected with Trypanosoma cruzi assessed as necrotic cells in portal tracts at 5 mg/kg, ip after 120 days postinfection by Histopathological analysis; assay type: organism-based; set-up: dose 5 mg/kg, route intraperitoneal; conditions: in vivo, 2880 h; procedure, shortened: as §3
Trypanosoma cruzi [18] = experiment: Trypanosomicidal activity against Trypanosoma cruzi epimastigotes assessed as intense vacuolization of protozoan cells by TEM analysis; assay type: functional, organism-based
Trypanosoma cruzi [19] = experiment: Trypanosomicidal activity against Trypanosoma cruzi epimastigotes assessed as reservosomes in cytoplasm by TEM analysis; assay type: functional, organism-based
Trypanosoma cruzi [20] = experiment: Trypanosomicidal activity against Trypanosoma cruzi epimastigotes assessed as altered nucleus by TEM analysis; assay type: functional, organism-based
Trypanosoma cruzi [21] = experiment: Inhibition of Trypanosoma cruzi epimastigotes Fe-SOD at 50 ug/ml by NBT reduction assay; procedure, shortened: as §2
Trypanosoma cruzi [22] = experiment: Inhibition of Trypanosoma cruzi epimastigotes Fe-SOD at 25 ug/ml by NBT reduction assay; procedure, shortened: as §2
Trypanosoma cruzi [23] = experiment: Inhibition of Trypanosoma cruzi epimastigotes Fe-SOD at 10 ug/ml by NBT reduction assay; procedure, shortened: as §2
Trypanosoma cruzi [24] = experiment: Antitrypanosomal activity against Trypanosoma cruzi infected in BALB/c mouse assessed as reduction in parasitemia at 1 mg/kg, ip dosed for 5 days measured on day 30 post infection; assay type: functional; set-up: scale not given: the % may be the effect or the level left; conditions: route intraperitoneal
Procedure, shortened: (§4)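 Female BALB/c mice infected with trypomastigotes, dosed ip at 1 mg/kg/day on days 5–10 postinfection; vehicle controls. Mandibular vein blood (5 μL) diluted in citrate/lysis buffer pH 7.2; parasites counted under immersion objective every 2 days from day 5 to 30, as parasites/mL.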

Trypanosoma cruzi [25] = experiment: Antitrypanosomal activity against Trypanosoma cruzi infected in BALB/c mouse assessed as reduction in trypomastigotes at 1 mg/kg, ip dosed for 5 days measured on day 14 post infection; assay type: functional, organism-based; set-up: dose 1 mg/kg; procedure, shortened: as §4
Trypanosoma cruzi [26] = experiment: Antitrypanosomal activity against Trypanosoma cruzi infected in BALB/c mouse assessed as reduction in anti-organism antibody at 1 mg/kg, ip dosed for 5 days measured on day 40 to 120 post infection; assay type: functional, organism-based; set-up: dose 1 mg/kg
Procedure, shortened: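 Infected female BALB/c mice given 1 mg/kg/day ip for 5 days. Serum (1:50 in PBS) on days 40 and 120 tested by ELISA against excreted epimastigote Fe-SOD antigen; absorbance 490 nm, cutoff = negative-control mean + 3 SD; change is day-120 minus day-40 absorbance.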

Trypanosoma cruzi [27] = experiment: Trypanosomicidal activity against Trypanosoma cruzi epimastigotes assessed as inhibition of succinate metabolite excretion after 96 hrs by NMR analysis; assay type: functional
Procedure, shortened: (§5)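 Epimastigotes (5 × 10^5 cells/mL) exposed to IC25 of compound for 96 h at 28 °C; supernatant after centrifugation analysed by 1H NMR with DSS reference, compared against untreated cultures.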

Trypanosoma cruzi [28] = experiment: Trypanosomicidal activity against Trypanosoma cruzi epimastigotes assessed as inhibition of acetate metabolite excretion after 96 hrs by NMR analysis; assay type: functional; procedure, shortened: as §5
Trypanosoma cruzi [29] = experiment: Trypanosomicidal activity against Trypanosoma cruzi epimastigotes assessed as inhibition of L-lactate metabolite excretion after 96 hrs by NMR analysis; assay type: functional; procedure, shortened: as §5
[30] = Selectivity ratio of IC50 for Trypanosoma cruzi epimastigotes Fe-SOD to IC50 for human erythrocyte Cu-Zn SOD
[31] = biological target: Superoxide dismutase [Cu-Zn], SOD1 (Homo sapiens) (UniProt P00441); experiment: Activity of human erythrocyte Cu-Zn SOD by NBT reduction assay
Chain of Superoxide dismutase [Cu-Zn], SOD1 (Homo sapiens) (P00441 whole entry, looked up): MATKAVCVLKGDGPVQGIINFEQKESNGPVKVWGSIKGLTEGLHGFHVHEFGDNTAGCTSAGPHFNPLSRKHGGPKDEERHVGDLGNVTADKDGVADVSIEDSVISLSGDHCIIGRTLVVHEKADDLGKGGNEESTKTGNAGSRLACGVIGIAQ

Trypanosoma cruzi [32] = experiment: Trypanosomicidal activity against Trypanosoma cruzi epimastigotes assessed as very electron dense protozoan cells by TEM analysis; assay type: functional, organism-based
Trypanosoma cruzi [33] = experiment: Trypanosomicidal activity against Trypanosoma cruzi epimastigotes assessed as distorted shape of protozoan cells by TEM analysis; assay type: functional, organism-based
Trypanosoma cruzi [34] = experiment: Antitrypanosomal activity against Trypanosoma cruzi infected in BALB/c mouse assessed as survival rate at 1 mg/kg, ip dosed for 5 days; assay type: functional; conditions: 120 h, route intraperitoneal
Procedure, shortened: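 Female BALB/c mice were infected with trypomastigotes of T. cruzi SN3 strain (Colombian R. prolixus isolate). Dosing was ip at 1 mg/kg/day for 5 consecutive days, on days 5–10 postinfection. Controls were infected mice given vehicle only, plus uninfected groups. Mortality was followed over the acute phase (first 30 days) and the chronic phase (days 40–120 postinfection).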

Structure (SMILES)	inhibition (Trypanosoma cruzi [21])	IC50 (Trypanosoma cruzi [1])	IC50 (Trypanosoma cruzi [2])	IC50 (Trypanosoma cruzi [3])	IC50 (Vero)	selectivity ratio [4]	selectivity ratio [5]	selectivity ratio [6]	Activity (Trypanosoma cruzi [7])	Activity (Trypanosoma cruzi [8])	Activity (Trypanosoma cruzi [9])	IC50 [10]	Activity (Mus musculus [11])	Activity (Mus musculus [12])	Activity (Mus musculus [13])	Activity (Mus musculus [14])	Activity (Mus musculus [15])	Activity (Mus musculus [16])	Activity (Mus musculus [17])	Activity (Trypanosoma cruzi [24])	other results
O=C(Cn1ccnc1[N+](=O)[O-])NCc1ccccc1 [BENZNIDAZOLE]	–	–	18.9 µM	23.3 µM	–	–	–	–	23%	13%	46%	–	Toxic	Toxic	Non-toxic	Non-toxic	Toxic	Toxic	Toxic	26%	Activity (Trypanosoma cruzi [26]): Active; inhibition (INH) (Trypanosoma cruzi [28]): -6%; survival at 1 mg/kg (Trypanosoma cruzi [34]): 80%
Cl.c1c2n[nH]c1CNCCN1CCNCc3cc(n[nH]3)CNCCN(CCNC2)CCNCc2cc([nH]n2)CNCC1	98%	1.3 µM	7.2 µM	6.2 µM	149 µM	115	20.7	24	74%	50%	70%	30.8 µM	Non-toxic	Non-toxic	Non-toxic	Non-toxic	Non-toxic	Toxic	Non-toxic	53%	Activity (Trypanosoma cruzi [18]): Active; Activity (Trypanosoma cruzi [32]): Active; Activity (Trypanosoma cruzi [33]): Active; inhibition (Trypanosoma cruzi [22]): 70%; Activity (Trypanosoma cruzi [25]): Active; Activity (Trypanosoma cruzi [26]): Active; inhibition (INH) (Trypanosoma cruzi [27]): 7%; inhibition (INH) (Trypanosoma cruzi [28]): 22%; Activity [31]: 23.4 U/mg

The next lines start with results.

inhibition (Trypanosoma cruzi [21])	Structure (SMILES)	IC50 (Trypanosoma cruzi [1])	IC50 (Trypanosoma cruzi [2])	IC50 (Trypanosoma cruzi [3])	IC50 (Vero)	selectivity ratio [4]	selectivity ratio [5]	selectivity ratio [6]	Activity (Trypanosoma cruzi [7])	Activity (Trypanosoma cruzi [8])	Activity (Trypanosoma cruzi [9])	IC50 [10]	Activity (Mus musculus [11])	Activity (Mus musculus [12])	Activity (Mus musculus [13])	Activity (Mus musculus [14])	Activity (Mus musculus [15])	Activity (Mus musculus [16])	Activity (Mus musculus [17])	Activity (Trypanosoma cruzi [24])	other results
98%	Cl.Cn1nc2cc1CNCCNCCNCc1cc(n(C)n1)CNCCNCCNC2	1.3 µM	8.8 µM	6.5 µM	178 µM	137	20.3	27.5	80%	42%	64%	4.2 µM	Non-toxic	Non-toxic	Toxic	Non-toxic	Non-toxic	Non-toxic	Non-toxic	39%	Activity (Trypanosoma cruzi [18]): Active; Activity (Trypanosoma cruzi [19]): Active; Activity (Trypanosoma cruzi [20]): Active; inhibition (Trypanosoma cruzi [22]): 70%; inhibition (Trypanosoma cruzi [23]): 75%; Activity (Trypanosoma cruzi [25]): Active; Activity (Trypanosoma cruzi [26]): Active; inhibition (INH) (Trypanosoma cruzi [27]): 70%; inhibition (INH) (Trypanosoma cruzi [28]): 15%; inhibition (INH) (Trypanosoma cruzi [29]): 58%; Ratio IC50 [30]: 23; Activity [31]: 23.4 U/mg
98%	Cl.c1ccc(Cn2nc3cc2CNCCNCCNCc2cc(n(Cc4ccccc4)n2)CNCCNCCNC3)cc1	16.5 µM	10 µM	13.8 µM	195 µM	11.8	19.5	14.2	>50%	26%	34%	28.7 µM	Toxic	Non-toxic	Toxic	Toxic	Toxic	Non-toxic	Non-toxic	16%	Activity (Trypanosoma cruzi [18]): Active; Activity (Trypanosoma cruzi [32]): Active; Activity (Trypanosoma cruzi [33]): Active; inhibition (Trypanosoma cruzi [22]): 70%; Activity (Trypanosoma cruzi [25]): Active; inhibition (INH) (Trypanosoma cruzi [27]): 19%; inhibition (INH) (Trypanosoma cruzi [28]): 23%; Activity [31]: 23.4 U/mg
65%	CCCCCCCCN1CCNCc2cc([nH]n2)CNCCN(CCCCCCCC)CCNCc2cc(n[nH]2)CNCC1	46.4 µM	20.8 µM	18.4 µM	21.5 µM	0.5	1	1.1	–	–	–	44.6 µM	–	–	–	–	–	–	–	–	Activity [31]: 23.4 U/mg
